Bioassay records (PubChem BioAssay)
Most compounds without a hit are left out; they make up all but 5.1% or so of the library.
ERa coact pot: ER-alpha (human) coactivator binding potentiation; TR-FRET ERalpha-LBD/SRC-Cy5 coactivator binding, 2 h; 100 = basal binding, no effect; coactivator binding (% of control), % at 25.6 µM; 1.3% of 86,000 active; in the data active = activity above about 200%;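 note: binding measured in presence of low estradiol as agonist stimulus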
ERb SRC1 inh: blocks coactivator binding to human estrogen receptor beta; 1.3% of 86,000 active; Q92731; AID 633; TR-FRET ER-beta LBD / SRC1-Cy5 peptide binding; receptor agonist-loaded with 1 µM estradiol; inhibition, % at 25.6 µM;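 active = compounds whose percent inhibition of the receptor-coactivator binding signal exceeds about 50% in the single-dose screen, limit read from the data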
ERa SRC1 inh: ER-alpha (human) coactivator binding inhibition | P03372 | TR-FRET ER-alpha LBD / SRC-1 peptide, estradiol-bound | inhibition, % at 25.6 µM | 1.7% of 86,000 active | AID 629; in the data active = inhibition above about 50%
BAP1 block: inhibitors of human BAP1 deubiquitinase; Q92560; recombinant BAP1, Ub-AMC hydrolysis fluorescence kinetic; hits give low values; calls only at 20 µM; 0.48% of 72,000 active;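 active = activity remaining at or below 50% of control, provided the compound also passes the data quality filters; inactive = the rest, including low values that fail the filters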
SF-1 act: activates the human nuclear receptor SF-1; Q13285; CHO-K1 Gal4-SF-1 LBD luciferase reporter; % increase over DMSO SF-1-specific signal; activation, % at 10 µM; 1.9% of 65,000 active; AID 522;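 active = activation above the mean activation of all tested compounds plus 3 SD, cut at about 50% in these data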
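Material: Transient Gal4-SF-1 LBD reporter, CHO-K1 | Input: 4,000 cells/well | Dosing: One dose, 10 µM compound, 1% DMSO | Incubation: 20 h compound treatment, 37 °C | Detection: SteadyLite luciferase luminescence | Evaluation: Percent activation relative to DMSO median and mock-transfected background | Benchmarks: DMSO-treated SF-1-transfected cells as negative, DMSO-treated mock-transfected cells lacking SF-1 as background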
RORa activator: activates the human nuclear receptor RORA. P35398. CHO-K1 Gal4-RORA LBD luciferase reporter, luminescence; percent increase over mock-subtracted basal signal. activation, % at 10 µM. 1.5% of 65,000 active;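 active = activation above the mean of all tested compounds plus 3 SD, cut at about 49% in these data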
Target sequence (P35398 whole entry, looked up, the tested form may be a part): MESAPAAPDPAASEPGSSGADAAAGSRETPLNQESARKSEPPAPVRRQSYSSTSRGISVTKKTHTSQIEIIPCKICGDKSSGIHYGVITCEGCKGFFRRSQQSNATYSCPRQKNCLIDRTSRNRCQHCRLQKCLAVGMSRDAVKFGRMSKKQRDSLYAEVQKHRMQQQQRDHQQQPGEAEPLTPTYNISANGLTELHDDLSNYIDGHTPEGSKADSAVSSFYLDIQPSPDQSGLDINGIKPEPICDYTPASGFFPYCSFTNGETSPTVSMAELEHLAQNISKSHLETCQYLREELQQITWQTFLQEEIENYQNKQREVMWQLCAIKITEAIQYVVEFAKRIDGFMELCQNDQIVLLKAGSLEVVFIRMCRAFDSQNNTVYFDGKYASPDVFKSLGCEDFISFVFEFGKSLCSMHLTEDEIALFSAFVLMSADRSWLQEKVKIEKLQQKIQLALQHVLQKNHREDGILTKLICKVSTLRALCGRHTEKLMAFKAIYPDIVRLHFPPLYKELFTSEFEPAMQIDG
Hits are given with their value; [ ] = remark or other dose.

`COC(=O)c1ccccc1NS(=O)(=O)c1ccc2c3c(cccc13)C(=O)N2` gave ERa coact pot inactive, ERb SRC1 inh inactive, ERa SRC1 inh inactive, BAP1 block inactive, SF-1 act inactive and RORa activator inactive.
Screening O=S(=O)(Nc1ccc(N2CCOCC2)cc1)c1cccs1 returned ERa coact pot inactive, ERb SRC1 inh 76[fluorescence artefact?], ERa SRC1 inh 97[fluorescence artefact?], BAP1 block inactive, SF-1 act inactive and RORa activator inactive.
For CCOc1cc(N2CCOCC2)c(OCC)cc1NS(=O)(=O)c1ccc(Cl)s1 the results were ERa coact pot inactive, ERb SRC1 inh inactive, ERa SRC1 inh inactive, BAP1 block inactive, SF-1 act inactive and RORa activator 79.
For Cn1c(=O)c2c(ncn2CCCc2ccccc2)n(C)c1=O the results were ERa coact pot 222, ERb SRC1 inh inactive, ERa SRC1 inh inactive, BAP1 block inactive, SF-1 act inactive and RORa activator inactive.
COC(=O)c1sccc1NC(=O)c1ccc2c(c1)OCO2 was read as ERa coact pot inactive, ERb SRC1 inh inactive and ERa SRC1 inh inactive.
Screening c1coc(-c2nnc(NC3=NCCC3)o2)c1 returned ERa coact pot inactive, ERb SRC1 inh inactive, ERa SRC1 inh inactive, BAP1 block inactive, SF-1 act 61 and RORa activator inactive.
COCC(=O)Nc1sc2c(c1C(=O)OC)CCCC2 was read as ERa coact pot inactive, ERb SRC1 inh inactive, ERa SRC1 inh inactive, BAP1 block inactive, SF-1 act inactive and RORa activator inactive.
For O=C(c1ccc2ccccc2c1)N1CCN(c2ccc([N+](=O)[O-])cc2)CC1 the results were BAP1 block inactive.
`CCOC(=O)c1c(C)c(C(=O)Nc2ccc(N(C)C)cc2)c(C)n1CC` gave ERa coact pot inactive, ERb SRC1 inh inactive, ERa SRC1 inh inactive, BAP1 block inactive, SF-1 act 72 and RORa activator 54.
For CCC(Sc1nc(C)cc(=O)[nH]1)C(=O)Nc1nc(-c2ccccc2)cs1 (configuration not stated) the results were ERa coact pot inactive, ERb SRC1 inh inactive and ERa SRC1 inh inactive.
COc1ccc2nc(NC(=O)C3CCCCC3)sc2c1 was read as BAP1 block inactive.
`CCCCn1c(SCC(N)=O)nc2c1c(=O)[nH]c(=O)n2C` gave BAP1 block inactive.
`CC(=O)Nc1ccc(-c2nnc(SCC(=O)n3c4c(c5ccccc53)CCCC4)n2C)cc1` gave ERa coact pot 256, ERb SRC1 inh inactive, ERa SRC1 inh inactive, BAP1 block inactive, SF-1 act inactive and RORa activator inactive.
For COC(=O)c1ccc2c(=O)n(CCN3CCOCC3)c(SCC(=O)C(C)(C)C)nc2c1 the results were ERa coact pot 786[fluorescence artefact?], ERb SRC1 inh inactive and ERa SRC1 inh inactive.
For COc1ccc(CN2C(=O)c3cccnc3C2O)cc1 (configuration not stated) the results were ERa coact pot 394.5[fluorescence artefact?], ERb SRC1 inh inactive and ERa SRC1 inh inactive.
O=C(CC1Sc2ccc(C(F)(F)F)cc2NC1=O)Nc1cccc(Cl)c1 (configuration not stated) was read as BAP1 block inactive.
Screening Cc1ccc(-n2ncc3c(=O)[nH]c(SCC(=O)N4CCN(c5ccccc5)CC4)nc32)cc1 returned ERa coact pot inactive, ERb SRC1 inh 53[fluorescence artefact?], ERa SRC1 inh inactive, BAP1 block inactive, SF-1 act inactive and RORa activator inactive.
For CNC(=O)C1CC(=O)N(CCc2ccc(OC)cc2)C(=Nc2ccc(OC)cc2)S1 (configuration not stated) the results were ERa coact pot inactive, ERb SRC1 inh inactive and ERa SRC1 inh inactive.
`COc1cc(NC(=O)c2cc3c(=O)n(C)c4ccccc4c3n2C)cc(OC)c1OC` gave ERa coact pot 330.2, ERb SRC1 inh inactive, ERa SRC1 inh inactive, BAP1 block inactive, SF-1 act inactive and RORa activator inactive.
